Laboratory results published in PubChem BioAssay AID2298 (NMMLSC, 2010).
pEC50, pKi: −log10 of the molar value.

Molecular target: Regulator of G-protein signaling 16 (Homo sapiens) (UniProt O15492)
Experiment: RGS16-Galphao binding modulators, SAR follow-up, biochemical, multiplexed bead flow cytometry, SAR compounds (AID 2298)
Conditions: bead-based flow cytometry, AF488-Galphao binding to RGS16
Procedure, shortened: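 material = Bead-immobilised biotinylated RGS16, multiplexed bead sets | buffer or medium = HEPES/Lubrol/BSA buffer, pH 8.0 | reagent = AlexaFluor488-labelled Galphao-GDP-AlF4 probe, 7 nM final | compound dosing = 9 concentrations, 1:3 steps | incubation = Bead–Galphao binding incubation 30–90 min, room temperature | measured by = high-throughput flow cytometry, bead-gated median green (FL1) fluorescence | read-out = four-parameter EC50 and Ki (Kd 30 nM)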

Sequence of Regulator of G-protein signaling 16 (Homo sapiens) (O15492 whole entry, looked up): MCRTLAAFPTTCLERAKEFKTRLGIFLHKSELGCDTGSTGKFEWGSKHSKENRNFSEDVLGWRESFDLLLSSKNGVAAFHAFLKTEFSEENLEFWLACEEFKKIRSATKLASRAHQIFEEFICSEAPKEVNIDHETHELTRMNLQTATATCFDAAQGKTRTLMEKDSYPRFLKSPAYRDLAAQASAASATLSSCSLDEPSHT

pEC50	Structure (SMILES)
7.54	NS(=O)(=O)c1ccc(N/N=C/c2ccc(O)c(O)c2O)c([N+](=O)[O-])c1

Same assay, conditions: bead-based flow cytometry, AF488-Galphao binding to RGS16; measured here: Ki derived from EC50, inhibitors

Structure (SMILES)	pKi
O=C(Cc1csc(N2CCOCC2)n1)N/N=C/c1ccc(O)c(O)c1O	6.17
CN=c1scc(C)n1/N=C/c1ccc(O)c(O)c1O	6.39
CCN=c1scc(C)n1/N=C/c1ccc(O)c(O)c1O	6.07
CCOC(=O)c1sc(NC(=O)CSc2nnc(Cc3ccccc3)o2)c(C#N)c1C	6.24
CCN(CC)S(=O)(=O)c1cccc(C(=O)N/N=C/c2ccc(O)c(O)c2O)c1	6.32
CCN(CC)S(=O)(=O)c1cccc(-c2n[nH]c(=S)n2/N=C/c2ccc(C(=O)OC)cc2)c1	6.12
CC1(C)OC(=O)C(=Cc2ccc(-c3ccc(S(N)(=O)=O)cc3)o2)C(=O)O1	5.55
CCC(=O)NC(c1ccc(C)cc1)c1cc([N+](=O)[O-])c2cccnc2c1O (centres undefined)	5.37
O=C(NCCCN1CCOCC1)c1sc2cc([N+](=O)[O-])ccc2c1Cl	6.57
Cc1[nH]n(-c2ccccc2)c(=S)c1C=NCCCN=Cc1c(C)[nH]n(-c2ccccc2)c1=S	6.48
Cc1cccc(N2CCN(C(=O)COc3nsc4nc(C)cc(C)c34)CC2C)c1 (centres undefined)	5.94
COC(=O)CCC(=O)Nc1sc(C)c(C)c1C(N)=O	5.94
CC(=O)OCCCNc1cc(Sc2nc3ccccc3s2)c2nonc2c1[N+](=O)[O-]	6.66

Now those with a higher pKi, led by results:

pKi	Structure (SMILES)
6.77	CC(NC(=O)c1sc2cc([N+](=O)[O-])ccc2c1Cl)C(C)(C)C (centres undefined)
6.92	COc1ccc(C2=CC(=O)C=CC2=O)cc1
7.00	O=C1C(Cl)=C(N2CCCCC2)C(=O)C(Cl)=C1c1cnc(N2CCCCC2)s1
7.05	O=C(COc1ccccc1C(=O)N/N=C/c1ccc(O)c(O)c1)N/N=C/c1ccc(O)c(O)c1
7.05	Cc1cccc(N2CCN(C(=O)Cn3sc4nc(C)cc(C)c4c3=O)CC2C)c1 (centres undefined)
7.40	Cc1[nH]n(-c2ccccc2)c(=S)c1C=Nc1cccc([N+](=O)[O-])c1
7.40	Cc1cc(Cl)ccc1N=c1ssnc1Cl
7.70	NS(=O)(=O)c1ccc(N/N=C/c2ccc(O)c(O)c2O)c([N+](=O)[O-])c1
7.70	O=c1c2ccccc2sn1-c1ccc(S(=O)(=O)N2CCCC2)cc1
7.70	CN1CCN(C2=C(Cl)C(=O)C(c3cnc(N4CCCCC4)s3)=C(Cl)C2=O)CC1
